High-throughput results deposited in PubChem BioAssay by several laboratories.
Shown are actives, neighbours in structure and some others; about 2.9% of the full set was active somewhere.
Dynein transport: inhibitors of GR-EGFP nuclear translocation, primary screen, dynein cargo transport inhibitor project, imaging, high-content, 3617.4 mouse cells; test concentration mostly 20 µM; stimulated with dexamethasone, 1 µM; hits give low values; AID 1381, 2008; z-score, hits read low; 220,000 tested, 0.47% active;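 active = plate z-score of nuclear minus cytoplasmic receptor signal below a set negative limit, without overly bright fluorescence or cell loss, cut at about -3.5 in these data, passing the limit was not always enough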;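 also: z-score of nuclear minus cytoplasmic ring GR-EGFP intensity difference per well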
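medium = tetracycline-free induction medium containing charcoal-stripped FBS | also added = 1.0 µM final dexamethasone stimulus | schedule = 48 h induction, 1 h compound, 30 min dex at 37 °C | technique = fixed, Hoechst-stained cells imaged at 10x for EGFP | measure = GR-EGFP nuclear translocation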
MEKK2 mut-MEK5: MEK5 binding signal on mutant MEKK2 PB1, primary screen, biochemical, multiplex bead flow cytometry, Alexa488-MEK5. percent response, % at 10 µM. Alexa488-MEK5 binding to MEKK2 mutant. 290,000 tested, 0.35% active; in the data active = percent response above about 24%, passing the limit was not always enough
ATG4B inh: ATG4B protease inhibitors, primary screen, biochemical, fluorescence, uHTS; ATG4B cleavage of LC3-PLA2, NBD-HPC fluorescence, 1 h; inhibition, % at 8.33 µM; 340,000 tested, 0.51% active; AID 504462, 2011; in the data active = inhibition above about 40%
MEKK2wt PB1 HTS: modulators of MEK5 binding to wildtype MEKK2, primary screen, biochemical, multiplex bead flow cytometry, Alexa488-MEK5 | Mitogen-activated protein kinase kinase kinase 2 (Homo sapiens), Q9Y2U5 | Alexa488-MEK5 binding to MEKK2 WT; actives lie on both sides | binding response (% of control), % at 10 µM | 290,000 tested, 1.1% active | AID 1531, 2009; in the data active = binding response below about 67% or above about 130%
MEKK3 PB1 HTS: modulators of MEKK3-MEK5 PB1 binding, primary screen, biochemical, wildtype MEKK3, multiplex bead flow cytometry, Alexa488-MEK5. Mitogen-activated protein kinase kinase kinase 3 (Homo sapiens), Q99759. bead-based flow cytometry, Alexa488-MEK5 binding to MEKK3; actives lie on both sides; 0 = blocked by unlabeled MEK5, 100 = vehicle. binding response (% of control), % at 10 µM. 290,000 tested, 1.4% active;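 active = binding response more than 3 SD above or below the average of its plate-row segment, actives on both sides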;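 also: Alexa488 bead fluorescence after subtracting the streptavidin-only scavenger bead signal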
B2AR ag: beta2AR agonists driving receptor internalization, primary screen, cell-based, FAP fluorogen, flow cytometry. Beta-2 adrenergic receptor (Homo sapiens), P07550. Am2.2-beta2AR cells. response, % (concentration not given with the values). 340,000 tested, 0.43% active;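 active = response above a set limit, near 3 SD of response in nonfluorescent compounds, cut at about 42% in these data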
ATG4B confirm: ATG4B protease inhibitors, retest, confirmation, biochemical, fluorescence, single concentration | shares compounds with ATG4B inh | ATG4B protease fluorescent substrate cleavage assay | inhibition, % at 8.33 µM | 320 tested, 92% active; in the data active = inhibition above about 39%
PLA2 ctr: PLA2 enzyme inhibition, counter-screen for ATG4B inhibitor project, biochemical, single concentration, uHTS hits. 1,600 tested, 66% active. purified PLA2, NBD-C6-HPC fluorescence, 45 min. AID 588402, 2011. shares compounds with ATG4B inh. inhibition, % at 8.33 µM; in the data active = inhibition above about 50%
* hit, by the source's call; nt = not tested or not shown.

SMILES	Dynein transport	MEKK2 mut-MEK5	ATG4B inh	MEKK2wt PB1 HTS	MEKK3 PB1 HTS	B2AR ag	PLA2 ctr	others
COc1cc(O)c(C(CCN2CCOCC2)c2ccc(N(C)C)cc2)c(OC)c1 (stereo not drawn)	-0.35	10	-3	90	90	-9	nt
COCCCN1C(=O)c2ccc(C(=O)OCC(=O)N(CCC#N)c3cc(C)cc(C)c3)cc2C1=O	nt	nt	-2	nt	nt	0	nt
Cc1ccc(S(=O)(=O)N2CCC(C(=O)NCc3ccncc3)CC2)cc1	-0.91	6	4	104	105	7	nt
CCC(C)c1ccc(C(C)NC(=S)NCc2ccc(F)cc2)cc1 (stereo not drawn)	nt	11	63*	119	111	2	78*
Cc1ccc2c(c1)nnn2C1CCN(S(=O)(=O)c2ccc(C(=O)N3CC(C)CC(C)C3)cc2)CC1 (stereo not drawn)	1.1	1	59*	106	102	-18	73*
Cc1cc(C)cc(N2C(=O)CN(Cc3sccc3C)C2=S)c1	1.1	-2	94*	96	91	-5	94*
O=C(CC1CCCCC1)Nc1ccccc1-c1ccccc1	0.72	4	40	104	100	-4	nt
N=C1SC(c2ccccc2)C(=O)N1c1ncc(Cc2ccccc2)s1 (stereo not drawn)	0.35	-1	56*	101	102	-2	24
Cc1cccc(NC(=O)CSCC(=O)Nc2cccc(S(=O)(=O)N3CCCCCC3)c2)c1	nt	nt	-3	nt	nt	5	nt
CCc1ccc2c(c1)C(c1ccncc1)=NNC(c1ccccc1)=N2	-0.63	-7	48*	94	95	-9	59*
Clc1ccc(CSc2ncn[nH]2)cc1	-0.19	nt	-3	nt	nt	-16	nt
c1ccc(OCc2nnnn2-c2ccccc2)cc1	-0.36	6	42*	101	97	-3	-2
Nc1c(N2CCN(c3ccccc3)CC2)c2ccccc2oc1=O	-0.23	5	43*	108	103	-7	44	ATG4B confirm=78*
O=C(c1c(F)cccc1F)N(C1CCCCC1)C1CCCCC1	nt	11	5	104	108	2	nt
CCn1c(C)nc2cc(C(=O)N/N=C(\C)c3ccc(OC)cc3O)ccc21	0.26	1	1	100	103	9	nt
O=C(O)CCS(=O)(=O)c1nc(-c2cccs2)cc(C(F)(F)F)n1	-0.17	7	8	113	108	-8	nt
O=C(COc1cccnc1[N+](=O)[O-])NCc1ccco1	-0.49	-3	5	97	99	0	nt
CCN(C(=O)c1ccccc1F)c1nc(-c2ccc(OC)cc2)cs1	nt	0	1	104	103	9	nt
CCCc1cc(C(=O)N(C2CCCCC2)C2CCCCC2)no1	-0.16	5	60*	101	105	5	72*
Cc1[nH]c2ccccc2c1C(=O)C(=O)NCCCc1ccccc1	nt	9	-13	109	106	-9	nt
COc1ccc(-c2nc(NC(=O)c3c(C)noc3C)sc2C)cc1	nt	nt	6	nt	nt	2	nt
Cc1ccc(/C=N/Nc2ccnc3cc(Cl)ccc23)c(C)c1	0.24	30	46*	167*	101	19	40
